From ChEMBL document CHEMBL5038583, “Highly Potent and Selective Butyrylcholinesterase Inhibitors for Cognitive Improvement and Neuroprotection” (J Med Chem, 2021)
Active and inactive are the calls of the source. No cut-off for these calls is given here.

Assays:
[1] = Metabolic stability in human liver microsomes assessed as intrinsic clearance at 1 uM measured upto 45 mins in presence of NADPH by LC/MS/MS analysis; type: ADME, Microsome; conditions: read-out: CLH
Procedure, shortened: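 Human liver microsomes 0.5 mg/mL, compound 1 μM final, NADPH 2 mM, at 37 °C. Reactions stopped at 0, 5, 15, 30 and 45 min with acetonitrile containing imipramine internal standard. LC/MS/MS quantitation relative to 0 min; initial rates used for t1/2 and intrinsic clearance; ketanserin as assay control. Mean of two independent experiments.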

[2] = tested on: SH-SY5Y; test: Neuroprotective activity against H2O2-induced cytotoxicity in human SH-SY5Y cells pretreated for 2 hrs followed by H2O2 stimulation and measured after 24 hrs by MTT assay; type: functional, cell-based; conditions: dose 2.5-10 µM, time 26.0 hrs
Procedure, shortened: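 SH-SY5Y cells seeded at 5000 per well and grown 24 h. Pretreated 2 h with compound (2.5 or 10 μM, diluted in DMEM from 10⁻¹ M DMSO stock), then H₂O₂ 200 μM, glutamate 20 mM or aggregated Aβ1-42 15 μM for 24 h. MTT added for 4 h, formazan dissolved in DMSO, absorbance read at 492 nm. Viability relative to untreated control; mean ± SEM, n = 3.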

[3] = tested on: Mus musculus; test: Anti-alzheimer activity in amyloid beta(1 to 42)-induced ICR mouse model of cognitive impairment assessed as reduction in escape latency time at 15 mg/kg, ig administered at days 2 to 14 by Morris water maze test; type: functional
Procedure, shortened: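 Mouse model by icv oligomerized Aβ1-42 (10 μg/mouse, aggregated 24 h at 37 °C in saline) on day 1; 15 mg/kg ig on days 2−14, n = 8. Morris water maze training on days 9−13, probe trial day 14, escape latency and track recorded. Mean SD.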

[4] = Toxicity in ICR mouse assessed as increase in body weight administered for 14 days and measured daily; conditions: in vivo, 15 mg/kg, 336 h
[5] = AUC (0 to t) in ICR mouse plasma at 10 mg/kg, po measured upto 240 mins; type: ADME, organism-based; design: route oral, dose 10 mg/kg, time <=240
Procedure, shortened: (§1)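 ICR mice given 10 mg/kg orally in 5% DMSO/40% PEG400/55% saline (1 mg/mL). Blood (retro-orbital) and brain collected at 30, 60, 120 and 240 min. Brain homogenized in 2 volumes PBS, extracted with ethyl acetate, dried and reconstituted in mobile phase. Plasma processed as in the rat study; LC/MS/MS. Brain/plasma ratios from exposures, AUC(B) vs AUC(P).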

[6] = tested on: Plasma; test: Increase in ghrelin levels in ICR mouse plasma assessed as inhibition of BChE; type: functional, cell-free
[7] = Cmax in overnight fasted Sprague-Dawley rat at 10 mg/kg, iv measured upto 1440 mins by LC/MS/MS analysis; type: ADME, organism-based; design: route intravenous, dose 10 mg/kg, time <=1440; conditions: in vivo, 24 h
Procedure, shortened: (§2)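 Male SD rats (180−220 g), n = 8 per route, fasted overnight with water available. Single 10 mg/kg dose p.o. or i.v. in DMSO/PEG400/saline (10:80:10). Retro-orbital blood taken into heparinized tubes at 1–1440 min. Plasma precipitated with methanol containing theophylline internal standard, then LC/MS/MS against a blank-plasma standard curve. Parameters from noncompartmental extravascular analysis; mean ± SD.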

[8] = Half life in overnight fasted Sprague-Dawley rat at 10 mg/kg, po measured upto 1440 mins by LC/MS/MS analysis; type: ADME, organism-based; conditions: in vivo; procedure, shortened: as §2
[9] = Hepatotoxicity in ICR mouse assessed as change in aspartate aminotransferase activity at 1 g/kg, ig administered daily for 14 days measured upto 36 hrs post-administration; type: toxicity; conditions: in vivo, po, 1000 mg/kg, 336 h, time 14 day
Procedure, shortened: (§3)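 Heparinized serum from ICR mice taken at 8, 22 and 36 h after oral compound or saline control; AST and ALT activities measured.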

[10] = Acute toxicity in ICR mouse assessed as animal death at […]; conditions: in vivo, po, 1000 mg/kg, 336 h
[11] = tested on: SH-SY5Y; test: Cytotoxicity against human SH-SY5Y cells assessed as survival rate at 100 uM incubated for 24 hrs by MTT assay; type: functional
Procedure, shortened: (§4)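 Cells seeded at 1 × 10⁴/well in DMEM with 10% FBS and left overnight, then given compound (DMSO stock diluted in DMEM) for 24 h at 37 °C. MTT added for 4 h, formazan dissolved in DMSO, absorbance read at 492 nm. Viability taken as OD treated/OD DMEM × 100%; IC50 from three independent experiments, mean SD.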

[12] = tested on: BV-2; test: Anti-inflammatory activity against mouse BV-2 cells assessed as blocked of LPS-induced increased ROS production by measuring green fluorescence preincubated for 1 hr by DCFH-DA staining based fluorescence microscopy; type: functional, cell-based
Procedure, shortened: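 BV2 cells seeded at 1 × 10⁴ per well and grown 24 h at 37 °C. Compounds at various concentrations for 1 h, then LPS 2.5 μg/mL for 24 h. Washed in PBS, loaded with DCFH-DA 5 μM (final) for 30 min, washed three times. Intracellular ROS taken as green fluorescence intensity by inverted fluorescence microscopy, exposure fixed at 10.2 ms.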

[13] = Ratio of drug concentration in brain to plasma of ICR mouse at 10 mg/kg, po measured after 1 hrs; type: ADME, organism-based; procedure, shortened: as §1
[14] = AUC (0 to t) in overnight fasted Sprague-Dawley rat at 10 mg/kg, iv measured upto 1440 mins by LC/MS/MS analysis; type: ADME, organism-based; design: route intravenous, dose 10 mg/kg, time <=1440; conditions: in vivo, 24 h; procedure, shortened: as §2
[15] = AUC (0 to infinity) in overnight fasted Sprague-Dawley rat at 10 mg/kg, po measured upto 1440 mins by LC/MS/MS analysis; type: ADME, organism-based; design: route oral, dose 10 mg/kg, time <=1440; conditions: in vivo; procedure, shortened: as §2
[16] = Cmax in overnight fasted Sprague-Dawley rat at 10 mg/kg, po measured upto 1440 mins by LC/MS/MS analysis; type: ADME, organism-based; design: route oral, dose 10 mg/kg, time <=1440; conditions: in vivo; procedure, shortened: as §2
[17] = tested on: BV-2; test: Cytotoxicity against mouse BV-2 cells assessed as survival rate at 100 uM incubated for 24 hrs by MTT assay; type: functional; procedure, shortened: as §4
[18] = Ratio of drug concentration in brain to plasma of ICR mouse at 10 mg/kg, po measured after 0.5 hrs; type: ADME, organism-based; procedure, shortened: as §1
[19] = Hepatotoxicity in ICR mouse assessed as change in alanine aminotransferase activity at 1 g/kg, ig administered daily for 14 days measured upto 36 hrs post-administration; type: toxicity; conditions: in vivo, po, 1000 mg/kg, 336 h, time 14 day; procedure, shortened: as §3
[20] = Half life in overnight fasted Sprague-Dawley rat at 10 mg/kg, iv measured upto 1440 mins by LC/MS/MS analysis; type: ADME, organism-based; conditions: in vivo; procedure, shortened: as §2
[21] = tested on: L02; test: Cytotoxicity against human L02 cells assessed as survival rate at 100 uM incubated for 24 hrs by MTT assay; type: functional; procedure, shortened: as §4
[22] = AUC (0 to infinity) in overnight fasted Sprague-Dawley rat at 10 mg/kg, iv measured upto 1440 mins by LC/MS/MS analysis; type: ADME, organism-based; design: route intravenous, dose 10 mg/kg, time <=1440; conditions: in vivo, 24 h; procedure, shortened: as §2
[23] = Ratio of drug concentration in brain to plasma of ICR mouse at 10 mg/kg, po measured after 4 hrs; type: ADME, organism-based; procedure, shortened: as §1
[24] = Ratio of drug concentration in brain to plasma of ICR mouse at 10 mg/kg, po measured after 2 hrs; type: ADME, organism-based; procedure, shortened: as §1
[25] = MRT (0 to infinity) in overnight fasted Sprague-Dawley rat at 10 mg/kg, po measured upto 1440 mins by LC/MS/MS analysis; type: ADME, organism-based; conditions: in vivo; procedure, shortened: as §2
[26] = target: Cholinesterase (Equus caballus, UniProt P81908); test: Inhibition of equine serum BChE using butyrylthiocholine iodide as substrate preincubated for 5 mins followed by substrate addition and measured after 2 mins by DTNB-reagent based Ellman's method
Cholinesterase, sequence (P81908 whole entry): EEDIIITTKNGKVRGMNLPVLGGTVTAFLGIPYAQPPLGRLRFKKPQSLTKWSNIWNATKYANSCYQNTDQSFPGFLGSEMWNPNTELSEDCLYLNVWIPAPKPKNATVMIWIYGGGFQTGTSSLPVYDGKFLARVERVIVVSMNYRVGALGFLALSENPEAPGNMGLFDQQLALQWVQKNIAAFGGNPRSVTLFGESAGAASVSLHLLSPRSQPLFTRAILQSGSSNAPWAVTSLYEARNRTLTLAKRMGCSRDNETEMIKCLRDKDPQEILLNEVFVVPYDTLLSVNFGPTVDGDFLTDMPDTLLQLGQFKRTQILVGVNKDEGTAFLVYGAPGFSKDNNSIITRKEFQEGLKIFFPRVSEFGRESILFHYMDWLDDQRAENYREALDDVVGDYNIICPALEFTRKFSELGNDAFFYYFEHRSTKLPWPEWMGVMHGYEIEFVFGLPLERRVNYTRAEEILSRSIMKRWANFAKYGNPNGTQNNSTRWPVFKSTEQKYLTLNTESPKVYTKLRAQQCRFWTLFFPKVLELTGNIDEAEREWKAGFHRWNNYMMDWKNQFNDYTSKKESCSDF

Structure (SMILES): Nc1nonc1-c1nc2ccccc2n1CC(=O)Nc1cnc2ccccc2c1
- CLint scaled at 1 µM [1]: 10.9 mL/min/kg
- Activity [2]: Dose-Dependent Effect
- Time [3]: 13.83 s
- Activity [4]: Toxic
- AUC(0-t) at 4 h [5]: 94.7 ng·h/mL
- Activity [6]: Active
- Cmax [7]: 488.33 ng/mL
- half-life [8]: 5.47 h
- Activity [9]: Non-Toxic
- Activity [10]: Non-Toxic
- Activity [11]: 62.19%
- Activity [12]: Active
- Kp at 1 h [13]: 5.05
- AUCt [14]: 859.64 ng·h/mL
- AUC(0-inf) [15]: 662 ng·h/mL
- Cmax [16]: 44.7 ng/mL
- Activity [17]: 69.72%
- Kp at 0.5 h [18]: 1.54
- Activity [19]: Non-Toxic
- half-life [20]: 8.87 h
- Activity [21]: 70.64%
- AUC [22]: 1092.11 ng·h/mL
- Kp at 4 h [23]: 1.54
- Kp at 2 h [24]: 2.43
- MRT inf [25]: 11.6 h
- IC50 [26]: 20 nM
